Assay results reported in ChEMBL document CHEMBL1926607 (J Med Chem, 2011).

Columns and labels:
[1] = biological target: T1, 5-hydroxytryptamine receptor 1A (Homo sapiens) (UniProt P08908); test: Agonist activity at human 5HT1A receptor expressed in human HeLa cells assessed as inhibition of forskolin-stimulated cAMP production pretreated 20 mins before forskolin challenge measured after 2 hrs by RIA relative to control; assay type: functional, cell-based
T1 sequence (whole entry): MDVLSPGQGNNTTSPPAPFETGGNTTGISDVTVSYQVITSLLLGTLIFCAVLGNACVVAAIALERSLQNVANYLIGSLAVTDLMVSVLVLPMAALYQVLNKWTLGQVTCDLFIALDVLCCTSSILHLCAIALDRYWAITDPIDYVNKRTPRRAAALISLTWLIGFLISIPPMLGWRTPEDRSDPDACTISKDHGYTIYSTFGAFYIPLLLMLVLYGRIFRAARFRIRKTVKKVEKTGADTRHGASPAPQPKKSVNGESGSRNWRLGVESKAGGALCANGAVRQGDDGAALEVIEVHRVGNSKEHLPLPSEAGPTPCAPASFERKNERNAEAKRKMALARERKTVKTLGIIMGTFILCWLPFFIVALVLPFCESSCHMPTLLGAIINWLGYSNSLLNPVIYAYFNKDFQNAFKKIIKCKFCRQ

Mus musculus = test: Antihypothermic activity in ip dosed Swiss mouse assessed as inhibition of 8-OH-DPAT-induced hypothermia administered 30 mins before 8-OH-DPAT challenge measured after 15 to 60 mins; assay type: functional; conditions: read-out: MED
In short: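 Male Swiss mice (23–28 g) were housed five per cage. Rectal temperature (probe at 2 cm) was read at 15, 30 and 60 min after injection. The response was the maximum fall from basal temperature, analysed by ANOVA with Student–Newman–Keuls test.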

[2] = Neuroprotective activity in Wistar rat hippocampi primary neuronal cells assessed as protection against serum-deprivation induced cell death at 0.1 uM after 24 hrs by MTT assay; assay type: functional, Hippocampus, Primary neuron
In short: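 Mixed neuron-glia cultures from E18 Wistar rat hippocampi (Neurobasal plus 10% FCS), used at 11 days in vitro. Medium replaced by saline to withdraw serum; cells held 24 h with compound. Cell survival measured by MTT reduction, expressed as % protection.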

[3] = Neuroprotective activity in Wistar rat hippocampi primary neuronal cells assessed as protection against glutamate-induced cell death at 0.1 uM treated 30 min before glutamate challenge measured after 22 hrs by MTT assay; assay type: functional, Hippocampus, Primary neuron
In short: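 E18 fetal Wistar rat hippocampal neurons in neuron-enriched culture (Neurobasal, 2% B27, poly-L-lysine), used at 11 days in vitro. Compound added 30 min before 1 mM glutamate, exposure 22 h. Survival by MTT (mitochondrial dehydrogenase) read-out, reported as % protection.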

[4] = biological target: T2, 5-hydroxytryptamine receptor 1A (Homo sapiens, UniProt P08908); test: Agonist activity at human 5HT1A receptor expressed in human HeLa cells assessed as inhibition of forskolin-stimulated cAMP production […] measured after 2 hrs by RIA; assay type: functional, cell-based
T2 sequence (P08908 whole entry): T1 sequence (whole entry)
In short: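 HeLa cells stably expressing the h5-HT1AR, grown in DMEM with 2 mM glutamine, 1 mM pyruvate and 10% heat-inactivated FCS, and used after 2–3 days at about 7.5 × 10^4 cells/well. After a PBS wash, cells were incubated 10 min in PBS with 0.5 mM isobutylmethylxanthine and 10 μM forskolin, with or without compound. The reaction was stopped with ice-cold ethanol, extracted 2 h and lyophilized; cAMP was measured by RIA.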

[5] = Neuroprotective activity in Wistar rat hippocampi primary neuronal cells assessed as protection against oxygen-glucose deprivation induced cell death at 0.1 uM after 18 hrs by MTT assay; assay type: functional, Hippocampus, Primary neuron
Rattus norvegicus [6] = test: Neuroprotective activity in permanent middle cerebral artery occlusion-induced ischemic in Sprague-Dawley rat assessed as decrease in cortical infract volume at 40 ug/kg/h, iv administered 1 hr before ischemia and 1 hr after ischemia measured after 24 hrs (reference value: 399 +/- 38 mm3); assay type: functional
Rattus norvegicus [7] = test: Neuroprotective activity in permanent middle cerebral artery occlusion-induced ischemic in Sprague-Dawley rat assessed as decrease in sub-cortical infract volume at 40 ug/kg/h, iv administered 1 hr before ischemia and 1 hr after ischemia measured after 24 hrs (reference value: 147 +/- 23 mm3); assay type: functional
Rattus norvegicus [8] = test: Neuroprotective activity against permanent middle cerebral artery occlusion-induced focal ischemia in Sprague-Dawley rat assessed as decrease in total cerebral infract volume at 40 ug/kg/h, iv administered 1 hr before ischemia and 1 hr after ischemia measured after 24 hrs (reference value: 546 +/- 51 mm3); assay type: functional

With `O=C1c2ccccc2S(=O)(=O)N1CCCCNCC1CCc2ccccc2O1` (racemic) the Emax [1] was 94.8%, the minimal effective dose (Mus musculus) was 0.15 mg/kg and the Activity [2] was 26%. It also gave an Activity [3] of 16% and an EC50 [4] of 1.5 nM.
`O=C1c2ccccc2S(=O)(=O)N1CCCCNC[C@H]1CCc2ccccc2O1` [REPINOTAN] gave an Activity [5] of 78%, an Activity (Rattus norvegicus [6]) of 271 mm3 and an Activity [2] of 31%. For the same molecule, the Activity (Rattus norvegicus [7]) was 106 mm3 and the Activity (Rattus norvegicus [8]) was 377 mm3.
